Experimental data from ChEMBL document CHEMBL1150813, “Triterpene saponins from Vietnamese ginseng (Panax vietnamensis) and their hepatocytoprotective activity” (J Nat Prod, 2001).

Legend:
Type in all cases: functional
[1] = tested on: Hepatocyte; experiment: Hepatoprotective activity in mouse hepatocytes assessed inhibition of D-galactosamine/TNFalpha-induced cell death dosed administered before 30 mins of TNFalpha challenge measured after 18 hrs
In short: (§1)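 Primary mouse hepatocytes, isolated by collagenase perfusion, were cultured in William's E medium with 10% calf serum, dexamethasone and insulin at 1.5×10^4 cells/well. TNF-α (100 ng/mL) was added 30 min later. Viability was read by MTT after 18 h. Values are mean ± SD, n = 4 (normal and control n = 8), with Student's t-test versus control.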

[2] = tested on: Hepatocyte; experiment: Hepatoprotective activity in mouse hepatocytes assessed protection against D-galactosamine/TNFalpha-induced cell death at 50 uM administered before 30 mins of TNFalpha challenge measured after 18 hrs; in short: as §1
[3] = tested on: Hepatocyte; experiment: Hepatoprotective activity against D-galactosamine/TNFalpha-induced cell death in mouse hepatocytes assessed cell survival rate at 50 uM administered before 30 mins of TNFalpha challenge measured after 18 hrs by MTT assay; in short: as §1
[4] = tested on: Hepatocyte; experiment: Hepatoprotective activity against D-galactosamine/TNFalpha-induced cell death in mouse hepatocytes assessed cell survival rate at 100 uM administered before 30 mins of TNFalpha challenge measured after 18 hrs by MTT assay; in short: as §1
[5] = tested on: Hepatocyte; experiment: Hepatoprotective activity in mouse hepatocytes assessed protection against D-galactosamine/TNFalpha-induced cell death at 100 uM administered before 30 mins of TNFalpha challenge measured after 18 hrs; in short: as §1
[6] = tested on: Hepatocyte; experiment: Hepatoprotective activity in mouse hepatocytes assessed inhibition of D-galactosamine/TNFalpha-induced cell death at 50 uM administered before 30 mins of TNFalpha challenge measured after 18 hrs; in short: as §1
[7] = tested on: Hepatocyte; experiment: Hepatoprotective activity against D-galactosamine/TNFalpha-induced cell death in mouse hepatocytes assessed cell survival rate at 25 uM administered before 30 mins of TNFalpha challenge measured after 18 hrs by MTT assay; in short: as §1
[8] = tested on: Hepatocyte; experiment: Hepatoprotective activity in mouse hepatocytes assessed inhibition of D-galactosamine/TNFalpha-induced cell death at 100 uM administered before 30 mins of TNFalpha challenge measured after 18 hrs; in short: as §1
[9] = tested on: Hepatocyte; experiment: Hepatoprotective activity in mouse hepatocytes assessed protection against D-galactosamine/TNFalpha-induced cell death at 25 uM administered before 30 mins of TNFalpha challenge measured after 18 hrs; in short: as §1
[10] = tested on: Hepatocyte; experiment: Hepatoprotective activity in mouse hepatocytes assessed protection against D-galactosamine/TNFalpha-induced cell death at 12.5 uM administered before 30 mins of TNFalpha challenge measured after 18 hrs; in short: as §1
[11] = tested on: Hepatocyte; experiment: Hepatoprotective activity in mouse hepatocytes assessed inhibition of D-galactosamine/TNFalpha-induced cell death at 25 uM administered before 30 mins of TNFalpha challenge measured after 18 hrs; in short: as §1
[12] = tested on: Hepatocyte; experiment: Hepatoprotective activity in mouse hepatocytes assessed inhibition of D-galactosamine/TNFalpha-induced cell death at 12.5 uM administered before 30 mins of TNFalpha challenge measured after 18 hrs; in short: as §1
[13] = tested on: Hepatocyte; experiment: Hepatoprotective activity against D-galactosamine/TNFalpha-induced cell death in mouse hepatocytes assessed cell survival rate at 12.5 uM administered before 30 mins of TNFalpha challenge measured after 18 hrs by MTT assay; in short: as §1
[14] = tested on: Hepatocyte; experiment: Hepatoprotective activity against D-galactosamine/TNFalpha-induced cell death in mouse hepatocytes assessed cell survival rate at 200 uM administered before 30 mins of TNFalpha challenge measured after 18 hrs by MTT assay; in short: as §1
[15] = tested on: Hepatocyte; experiment: Hepatoprotective activity in mouse hepatocytes assessed protection against D-galactosamine/TNFalpha-induced cell death at 200 uM administered before 30 mins of TNFalpha challenge measured after 18 hrs; in short: as §1
[16] = tested on: Hepatocyte; experiment: Hepatoprotective activity in mouse hepatocytes assessed inhibition of D-galactosamine/TNFalpha-induced cell death at 200 uM administered before 30 mins of TNFalpha challenge measured after 18 hrs; in short: as §1

| SMILES | IC50 [1] | Activity [2] | Survival [3] | Survival [4] | Activity [5] | inhibition (INH) [6] | Survival [7] | inhibition (INH) [8] | Activity [9] | Activity [10] | inhibition (INH) [11] | inhibition (INH) [12] | Survival [13] | Survival [14] | Activity [15] | inhibition (INH) [16] |
| --- | --- | --- | --- | --- | --- | --- | --- | --- | --- | --- | --- | --- | --- | --- | --- | --- |
| CC(=O)OC[C@H]1O[C@@H](O[C@H]2C[C@]3(C)[C@H](C[C@@H](O)[C@@H]4[C@@H]([C@]5(C)CC[C@@H](C(C)(C)O)O5)CC[C@]43C)[C@@]3(C)CC[C@H](O)C(C)(C)[C@H]23)[C@H](O[C@@H]2O[C@H](C)[C@@H](O)[C@H](O)[C@@H]2O)[C@@H](O)[C@@H]1O [VINA-GINSENOSIDE R1] | 47 µM | 29% | 45.6% | 57% | 71.5% | 51.7% | 33.1% | 89.8% |  |  |  |  |  |  |  |  |
| COc1cc(C2Oc3cc([C@H]4Oc5cc(O)cc(O)c5C(=O)[C@@H]4O)ccc3OC2CO)ccc1O (stereo partly drawn) [SILIBININ] | 14 µM | 64.3% | 75% |  |  | 149.7% | 60% |  | 42.8% | 17.3% | 99.7% | 43.4% | 43.1% |  |  |  |
| CC(=O)OC[C@H]1O[C@@H](O[C@H]2C[C@]3(C)[C@H](C[C@@H](O)[C@@H]4[C@@H]([C@]5(C)CC[C@@H](C(C)(C)O)O5)CC[C@]43C)[C@@]3(C)CC[C@H](O)C(C)(C)[C@H]23)[C@H](O[C@@H]2OC[C@@H](O)[C@H](O)[C@H]2O)[C@@H](O)[C@@H]1O [GINSENOSIDE R2] | 63.2 µM | 19% | 43.2% | 51.7% | 31.1% | 44.7% |  | 72.9% |  |  |  |  |  | 72.9% | 61.3% | 143.8% |
| CC(C)(O)[C@@H]1CC[C@@](C)([C@H]2CC[C@]3(C)[C@@H]2[C@H](O)C[C@@H]2[C@@]4(C)CC[C@H](O)C(C)(C)[C@@H]4[C@@H](O)C[C@]23C)O1 [PROTOPANAXATRIOL OXIDE II] | 74 µM | 17.9% | 40.2% | 45.3% | 22.2% | 34.5% |  | 51.7% |  |  |  |  |  | 92.6% | 92.2% | 209.9% |
